Results pooled from the literature.
Protocols differ between the studies behind these lines.
KIT D816H: Mast/stem cell growth factor receptor Kit (KIT, Homo sapiens, UniProt P10721, D816H)
KIT T670I/V559D: Mast/stem cell growth factor receptor Kit (KIT, Homo sapiens, UniProt P10721, T670I/V559D)
KIT L576P: Mast/stem cell growth factor receptor Kit (KIT, Homo sapiens, UniProt P10721, L576P)

SMILES	target	effect on	mode	technique	concentration	measurement	value
C#Cc1cnc(Nc2ccnc(CO)c2)nc1Nc1ccccc1S(C)(=O)=NC#N (stereo not drawn)	Mast/stem cell growth factor receptor Kit (KIT, Homo sapiens, UniProt P10721)	cell-free assay			1 µM	remaining signal	73%
Cc1ccc(NC(=O)c2ccnc(C(F)(F)F)c2)cc1-c1cc(OCCO)nc(N2CCOCC2)c1	KIT D816H	binding			1 µM	remaining binding	99%
CO[C@@H]1[C@H](N(C)C(=O)c2ccccc2)C[C@H]2O[C@]1(C)n1c3ccccc3c3c4c(c5c6ccccc6n2c5c31)C(=O)NC4	KIT D816H	enzyme activity	inhibitor		1 µM	inhibition	98%
N#Cc1ccc(NC(=O)Nc2ccccc2)cc1	KIT T670I/V559D	cell-free assay		competition with immobilised ligand	25 µM	remaining binding	57%
CCCCC(=O)Nc1ccc(-c2ccc3ncn(CCC)c(=O)c3c2)cn1	KIT L576P	binding		competition with immobilised ligand	0.5 µM	remaining binding	87%
COc1ccc2[nH]c3c4[nH]c5ccc(OC)cc5c4c4c(c3c2c1)C(=O)NC4=O	KIT T670I/V559D	binding			1 µM	remaining binding	49%
COc1ccc2oc(-c3ccc4nc(N)oc4c3)c/c(=N\c3ccccc3NC(=O)CCN)c2c1	Mast/stem cell growth factor receptor Kit (KIT, Homo sapiens, UniProt P10721, V654A)	cell-free assay			1 µM	remaining signal	102%
C=CC(=O)N1CCC([C@@H]2CCNc3c(C(N)=O)c(-c4ccc(Oc5ccccc5)cc4)nn32)CC1	KIT L576P	enzyme activity	inhibitor		1 µM	inhibition	5%
C[C@H]1CC[C@H](n2c3cnccc3c3cnc(Nc4ccc5c(n4)CCN(C(=O)CO)C5)nc32)CC1	Mast/stem cell growth factor receptor Kit (KIT, Homo sapiens, UniProt P10721, A829P)	cell-free assay			1 µM	remaining signal	36%
C1=C/COCc2cc(ccc2OCCN2CCCC2)Nc2nccc(n2)-c2cccc(c2)COC/1	Mast/stem cell growth factor receptor Kit (KIT, Homo sapiens, UniProt P10721, V559D)	binding			0.1 µM	remaining binding	3.7%
CN1CCN(C(=O)c2ccc(NC(=O)Nc3ccc(N(C)c4ccnc(Nc5ccc(CS(C)(=O)=O)cc5)n4)cc3)cc2)CC1	Mast/stem cell growth factor receptor Kit (KIT, Homo sapiens, UniProt P10721, D816V)	binding			1 µM	remaining binding	23%
CC#CC(=O)N1CCC[C@H]1c1nc(-c2ccc(C(=O)Nc3ccccn3)cc2)c2c(N)nccn12	KIT L576P	enzyme activity	inhibitor		1 µM	inhibition	13%
